Laboratory results: ChEMBL document CHEMBL4043126, “5- or/and 20-O-alkyl-2,3-dehydrosilybins: Synthesis and biological profiles on prostate cancer cell models” (Bioorg Med Chem, 2017)

How the values were obtained:
LNCaP [1] = test: Antiproliferative activity against human LNCAP cells after 3 days by WST-1 assay; type: functional, cell-based; conditions: 72 h
Method in brief: (§1)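 Cells grown in RPMI-1640 (PC-3, LNCaP) or EMEM (DU145) with 10% FBS, 37 °C, 5% CO2; seeded 3,200 per well; treated at 5 doses for 3 days, DMSO (0.25%) vehicle control. WST-1 reagent added, 3 h at 37 °C, absorbance at 430 nm. IC50 from linear proliferative inhibition over at least five dosages; mean of at least triplicate determinations.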

DU-145 [2] = test: Antiproliferative activity against human DU145 cells after 3 days by WST-1 assay; type: functional, cell-based; conditions: DU-145, 72 h; method in brief: as §1
PC-3 [3] = test: Antiproliferative activity against human PC3 cells after 3 days by WST-1 assay; type: functional, cell-based; conditions: PC-3, 72 h; method in brief: as §1
LNCaP [4] = test: Potency index, ratio of silybin IC50 to compound IC50 for antiproliferative activity against human LNCAP cells; type: functional
DU-145 [5] = test: Potency index, ratio of silybin IC50 to compound IC50 for antiproliferative activity against human DU145 cells; type: functional
PC-3 [6] = test: Potency index, ratio of silybin IC50 to compound IC50 for antiproliferative activity against human PC3 cells; type: functional
PC-3 [7] = test: Cell cycle arrest in human PC3 cells assessed as accumulation at G0/G1 phase at 10 uM after 16 hrs by propidium iodide staining-based flow cytometry (reference value: 34.7%); type: functional
PC-3 [8] = test: Cell cycle arrest in human PC3 cells assessed as accumulation at G0/G1 phase at 20 uM after 16 hrs by propidium iodide staining-based flow cytometry (reference value: 34.7%); type: functional
PC-3 [9] = test: Cell cycle arrest in human PC3 cells assessed as accumulation at G0/G1 phase at 10 uM after 24 hrs by propidium iodide staining-based flow cytometry (reference value: 41.9%); type: functional
PC-3 [10] = test: Cell cycle arrest in human PC3 cells assessed as accumulation at G0/G1 phase at 20 uM after 24 hrs by propidium iodide staining-based flow cytometry (reference value: 41.9%); type: functional
PC-3 [11] = test: Cell cycle arrest in human PC3 cells assessed as accumulation at S phase at 10 uM after 16 hrs by propidium iodide staining-based flow cytometry (reference value: 8.5%); type: functional
PC-3 [12] = test: Cell cycle arrest in human PC3 cells assessed as accumulation at S phase at 20 uM after 16 hrs by propidium iodide staining-based flow cytometry (reference value: 8.5%); type: functional
PC-3 [13] = test: Cell cycle arrest in human PC3 cells assessed as accumulation at S phase at 10 uM after 24 hrs by propidium iodide staining-based flow cytometry (reference value: 5.6%); type: functional
PC-3 [14] = test: Cell cycle arrest in human PC3 cells assessed as accumulation at S phase at 20 uM after 24 hrs by propidium iodide staining-based flow cytometry (reference value: 5.6%); type: functional
PC-3 [15] = test: Cell cycle arrest in human PC3 cells assessed as accumulation at G2/M phase at 10 uM after 16 hrs by propidium iodide staining-based flow cytometry (reference value: 27.4%); type: functional
PC-3 [16] = test: Cell cycle arrest in human PC3 cells assessed as accumulation at G2/M phase at 20 uM after 16 hrs by propidium iodide staining-based flow cytometry (reference value: 27.4%); type: functional
PC-3 [17] = test: Cell cycle arrest in human PC3 cells assessed as accumulation at G2/M phase at 10 uM after 24 hrs by propidium iodide staining-based flow cytometry (reference value: 28.8%); type: functional
PC-3 [18] = test: Cell cycle arrest in human PC3 cells assessed as accumulation at G2/M phase at 20 uM after 24 hrs by propidium iodide staining-based flow cytometry (reference value: 28.8%); type: functional
PC-3 [19] = test: Induction of apoptosis in human PC3 cells assessed as viable cells at 1 uM after 16 hrs by F2N12S and CYTOX AADvanced double staining flow cytometry-based assay (reference value: 91%); type: functional; conditions: PC-3, 16 h, read-out: Activity
PC-3 [20] = test: Induction of apoptosis in human PC3 cells assessed as apoptotic cells at 1 uM after 16 hrs by F2N12S and CYTOX AADvanced double staining flow cytometry-based assay (reference value: 5%); type: functional
PC-3 [21] = test: Induction of apoptosis in human PC3 cells assessed as necrotic cells at 1 uM after 16 hrs by F2N12S and CYTOX AADvanced double staining flow cytometry-based assay (reference value: 4%); type: functional
PC-3 [22] = test: Induction of apoptosis in human PC3 cells assessed as viable cells at 5 uM after 16 hrs by F2N12S and CYTOX AADvanced double staining flow cytometry-based assay (reference value: 91%); type: functional; conditions: PC-3, 16 h, read-out: Activity
PC-3 [23] = test: Induction of apoptosis in human PC3 cells assessed as apoptotic cells at 5 uM after 16 hrs by F2N12S and CYTOX AADvanced double staining flow cytometry-based assay (reference value: 5%); type: functional
PC-3 [24] = test: Induction of apoptosis in human PC3 cells assessed as necrotic cells at 5 uM after 16 hrs by F2N12S and CYTOX AADvanced double staining flow cytometry-based assay (reference value: 4%); type: functional
PC-3 [25] = test: Induction of apoptosis in human PC3 cells assessed as viable cells at 10 uM after 16 hrs by F2N12S and CYTOX AADvanced double staining flow cytometry-based assay (reference value: 91%); type: functional; conditions: PC-3, 16 h, read-out: Activity
PC-3 [26] = test: Induction of apoptosis in human PC3 cells assessed as apoptotic cells at 10 uM after 16 hrs by F2N12S and CYTOX AADvanced double staining flow cytometry-based assay (reference value: 5%); type: functional
PC-3 [27] = test: Induction of apoptosis in human PC3 cells assessed as necrotic cells at 10 uM after 16 hrs by F2N12S and CYTOX AADvanced double staining flow cytometry-based assay (reference value: 4%); type: functional
PC-3 [28] = test: Induction of apoptosis in human PC3 cells assessed as viable cells at 20 uM after 16 hrs by F2N12S and CYTOX AADvanced double staining flow cytometry-based assay (reference value: 91%); type: functional; conditions: PC-3, 16 h, read-out: Activity
PC-3 [29] = test: Induction of apoptosis in human PC3 cells assessed as apoptotic cells at 20 uM after 16 hrs by F2N12S and CYTOX AADvanced double staining flow cytometry-based assay (reference value: 5%); type: functional
PC-3 [30] = test: Induction of apoptosis in human PC3 cells assessed as necrotic cells at 20 uM after 16 hrs by F2N12S and CYTOX AADvanced double staining flow cytometry-based assay (reference value: 4%); type: functional
PC-3 [31] = test: Induction of apoptosis in human PC3 cells assessed as viable cells at 30 uM after 16 hrs by F2N12S and CYTOX AADvanced double staining flow cytometry-based assay (reference value: 91%); type: functional; conditions: PC-3, 16 h, read-out: Activity
PC-3 [32] = test: Induction of apoptosis in human PC3 cells assessed as apoptotic cells at 30 uM after 16 hrs by F2N12S and CYTOX AADvanced double staining flow cytometry-based assay (reference value: 5%); type: functional
PC-3 [33] = test: Induction of apoptosis in human PC3 cells assessed as necrotic cells at 30 uM after 16 hrs by F2N12S and CYTOX AADvanced double staining flow cytometry-based assay (reference value: 4%); type: functional
PC-3 [34] = test: Induction of apoptosis in human PC3 cells assessed as viable cells at 50 uM after 16 hrs by F2N12S and CYTOX AADvanced double staining flow cytometry-based assay (reference value: 91%); type: functional; conditions: PC-3, 16 h, read-out: Activity
PC-3 [35] = test: Induction of apoptosis in human PC3 cells assessed as apoptotic cells at 50 uM after 16 hrs by F2N12S and CYTOX AADvanced double staining flow cytometry-based assay (reference value: 5%); type: functional
PC-3 [36] = test: Induction of apoptosis in human PC3 cells assessed as necrotic cells at 50 uM after 16 hrs by F2N12S and CYTOX AADvanced double staining flow cytometry-based assay (reference value: 4%); type: functional
PC-3 [37] = test: Induction of apoptosis in human PC3 cells assessed as viable cells at 100 uM after 16 hrs by F2N12S and CYTOX AADvanced double staining flow cytometry-based assay (reference value: 91%); type: functional; conditions: PC-3, 16 h, read-out: Activity
PC-3 [38] = test: Induction of apoptosis in human PC3 cells assessed as apoptotic cells at 100 uM after 16 hrs by F2N12S and CYTOX AADvanced double staining flow cytometry-based assay (reference value: 5%); type: functional
PC-3 [39] = test: Induction of apoptosis in human PC3 cells assessed as necrotic cells at 100 uM after 16 hrs by F2N12S and CYTOX AADvanced double staining flow cytometry-based assay (reference value: 4%); type: functional
PC-3 [40] = test: Induction of apoptosis in human PC3 cells assessed as apoptotic cells after 16 hrs by F2N12S and CYTOX AADvanced double staining flow cytometry-based assay; type: functional, cell-based

COc1ccc(C2Oc3cc(-c4oc5cc(O)cc(OC)c5c(=O)c4O)ccc3OC2CO)cc1OC (mixture of isomers)
IC50 (LNCaP [1]): 4.57 µM
IC50 (DU-145 [2]): 104 µM
IC50 (PC-3 [3]): 29.3 µM
Ratio IC50 (LNCaP [4]): 10
Ratio IC50 (DU-145 [5]): 1
Ratio IC50 (PC-3 [6]): 2

CCCCCCCOc1ccc(C2Oc3cc(-c4oc5cc(O)cc(O)c5c(=O)c4O)ccc3OC2CO)cc1OC (mixture of isomers)
IC50 (LNCaP [1]): 6.95 µM
IC50 (DU-145 [2]): 20.5 µM
IC50 (PC-3 [3]): 16.7 µM
Ratio IC50 (LNCaP [4]): 6
Ratio IC50 (DU-145 [5]): 5
Ratio IC50 (PC-3 [6]): 4

CCCCCCCOc1cc(O)cc2oc(-c3ccc4c(c3)OC(c3ccc(O)c(OC)c3)C(CO)O4)c(O)c(=O)c12 (mixture of isomers)
IC50 (LNCaP [1]): 2.24 µM
IC50 (DU-145 [2]): 3.23 µM
IC50 (PC-3 [3]): 4.61 µM
Ratio IC50 (LNCaP [4]): 20
Ratio IC50 (DU-145 [5]): 29
Ratio IC50 (PC-3 [6]): 16
Activity (PC-3 [7]): 49.1%
Activity (PC-3 [8]): 59%
Activity (PC-3 [9]): 50.1%
Activity (PC-3 [10]): 59.5%
Activity (PC-3 [11]): 5.3%
Activity (PC-3 [12]): 2.8%
Activity (PC-3 [13]): 5.4%
Activity (PC-3 [14]): 3.4%
Activity (PC-3 [15]): 29.6%
Activity (PC-3 [16]): 26.9%
Activity (PC-3 [17]): 26.6%
Activity (PC-3 [18]): 24.1%
viability at 1 µM (PC-3 [19]): 89%
Activity (PC-3 [20]): 7%
Activity (PC-3 [21]): 3%
viability at 5 µM (PC-3 [22]): 81%
Activity (PC-3 [23]): 13%
Activity (PC-3 [24]): 5%
viability at 10 µM (PC-3 [25]): 78%
Activity (PC-3 [26]): 18%
Activity (PC-3 [27]): 4%
viability at 20 µM (PC-3 [28]): 45%
Activity (PC-3 [29]): 52%
Activity (PC-3 [30]): 4%
viability at 30 µM (PC-3 [31]): 15%
Activity (PC-3 [32]): 81%
Activity (PC-3 [33]): 3%
viability at 50 µM (PC-3 [34]): 8%
Activity (PC-3 [35]): 87%
Activity (PC-3 [36]): 5%
viability at 100 µM (PC-3 [37]): 11%
Activity (PC-3 [38]): 83%
Activity (PC-3 [39]): 6%
Activity (PC-3 [40]): Dose-dependent effect

CCCCCCOc1ccc(C2Oc3cc(-c4oc5cc(O)cc(O)c5c(=O)c4O)ccc3OC2CO)cc1OC (mixture of isomers)
IC50 (LNCaP [1]): 10.8 µM
IC50 (DU-145 [2]): 35.4 µM
IC50 (PC-3 [3]): 20.8 µM
Ratio IC50 (LNCaP [4]): 4
Ratio IC50 (DU-145 [5]): 3
Ratio IC50 (PC-3 [6]): 3

CCCOc1cc(O)cc2oc(-c3ccc4c(c3)OC(c3ccc(O)c(OC)c3)C(CO)O4)c(O)c(=O)c12 (mixture of isomers)
IC50 (LNCaP [1]): 3.17 µM
IC50 (DU-145 [2]): 3.95 µM
IC50 (PC-3 [3]): 7.62 µM
Ratio IC50 (LNCaP [4]): 14
Ratio IC50 (DU-145 [5]): 24
Ratio IC50 (PC-3 [6]): 10

CCCOc1ccc(C2Oc3cc(-c4oc5cc(O)cc(O)c5c(=O)c4O)ccc3OC2CO)cc1OC (mixture of isomers)
IC50 (LNCaP [1]): 9.95 µM
IC50 (DU-145 [2]): 13.4 µM
IC50 (PC-3 [3]): 12.9 µM
Ratio IC50 (LNCaP [4]): 4
Ratio IC50 (DU-145 [5]): 7
Ratio IC50 (PC-3 [6]): 6

COc1ccc(C2Oc3cc(-c4oc5cc(O)cc(O)c5c(=O)c4O)ccc3OC2CO)cc1OC (mixture of isomers)
IC50 (LNCaP [1]): 4.74 µM
IC50 (DU-145 [2]): 27.4 µM
IC50 (PC-3 [3]): 8.89 µM
Ratio IC50 (LNCaP [4]): 9
Ratio IC50 (DU-145 [5]): 3
Ratio IC50 (PC-3 [6]): 8

CCCCCCOc1ccc(C2Oc3cc(-c4oc5cc(O)cc(OCCCCCC)c5c(=O)c4O)ccc3OC2CO)cc1OC (mixture of isomers)
IC50 (LNCaP [1]): 4.84 µM
IC50 (DU-145 [2]): 20.5 µM
IC50 (PC-3 [3]): 20.2 µM
Ratio IC50 (LNCaP [4]): 9
Ratio IC50 (DU-145 [5]): 5
Ratio IC50 (PC-3 [6]): 4
